In ChEMBL document CHEMBL1649438, “Activities of ceftobiprole and other cephalosporins against extracellular and intracellular (THP-1 macrophages and keratinocytes) forms of methicillin-susceptible and methicillin-resistant Staphylococcus aureus” (Antimicrob Agents Chemother, 2009):
Values after ≈ are worked out from the molar mass of the structure shown.

Experiments:
Staphylococcus aureus [1] = experiment: Antimicrobial activity against hospital-acquired vancomycin-intermediate Staphylococcus aureus NRS18 infected in human THP-1 cells assessed as bacterial count per mg of cell protein at high extracellular compound concentration after 24 hrs; type: functional
In short: (§1)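 Human THP-1 macrophage-like cells were infected with S. aureus to a postphagocytosis inoculum of 1.5 × 10^6 to 3.0 × 10^6 CFU/mg cell protein. Cells were then exposed 24 h to increasing extracellular antibiotic concentrations. Response was the log10 CFU change per mg protein from the postphagocytosis inoculum, n = 3. A Hill function was fitted on log-transformed axes. E0 and Emax were extrapolated to infinitely low and high concentrations. Cs was read by graphical interpolation. Concentrations were expressed as multiples of the broth MIC at pH 5.5 or pH 7.4.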

Staphylococcus aureus [2] = experiment: Antimicrobial activity against Panton-valentine leucocidin-positive community-acquired methicillin-resistant Staphylococcus aureus N4042228 infected in human THP-1 cells assessed as bacterial count per mg of cell protein at high extracellular compound concentration after 24 hrs; type: functional
In short: (§2)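 THP-1 human macrophages infected with S. aureus (postphagocytosis inoculum 1.5 × 10^6 to 3.0 × 10^6 CFU/mg cell protein), then incubated 24 h with increasing extracellular antibiotic concentrations. Change in log10 CFU/mg cell protein from the postphagocytosis inoculum, n = 3. Hill function fitted on log-transformed data. Low-concentration value (E0) and high-concentration value (Emax) are extrapolated. Where a pH is given, concentrations are expressed as multiples of the broth MIC at that pH.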

Staphylococcus aureus [3] = experiment: Antimicrobial activity against methicillin-susceptible Staphylococcus aureus NRS52 infected in human THP-1 cells assessed as change in bacterial count after 24 hrs at pH 5.5; type: functional, organism-based; conditions: NRS52, THP-1, 24 h
In short: (§3)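 THP-1 macrophages infected as described previously, with a postphagocytosis inoculum of 1.5 × 10⁶ to 3.0 × 10⁶ CFU/mg cell protein. Cells were exposed 24 h to increasing extracellular antibiotic concentrations. Response is the change in log10 CFU/mg protein from the inoculum (n = 3), fitted to a Hill function. E0 and Emax were extrapolated to infinitely low and high concentrations. EC50 and static concentration (graphical interpolation) are expressed as multiples of the broth MIC at pH 5.5 or 7.4.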

Staphylococcus aureus [4] = experiment: Bacteriostatic activity against Panton-valentine leucocidin-positive community-acquired methicillin-resistant Staphylococcus aureus STA 44 infected in human THP-1 cells assessed as change in bacterial count after 24 hrs at pH 5.5; type: functional; in short: as §3
Staphylococcus aureus [5] = experiment: Bacteriostatic activity against Panton-valentine leucocidin-positive community-acquired methicillin-resistant Staphylococcus aureus NRS192 infected in human THP-1 cells assessed as change in bacterial count after 24 hrs at pH 5.5; type: functional; in short: as §3
Staphylococcus aureus [6] = experiment: Antimicrobial activity against Panton-valentine leucocidin-positive community-acquired methicillin-resistant Staphylococcus aureus isolate MEH2225605 infected in human THP-1 cells assessed as bacterial count per mg of cell protein at high extracellular compound concentration after 24 hrs; type: functional; in short: as §2
Staphylococcus aureus [7] = experiment: Antimicrobial activity against hospital-acquired methicillin-resistant Staphylococcus aureus […] infected in human THP-1 cells assessed as change in bacterial count after 24 hrs; type: functional, organism-based; conditions: THP-1, 24 h; in short: as §3
Staphylococcus aureus [8] = experiment: Antimicrobial activity against Panton-valentine leucocidin-positive community-acquired methicillin-resistant Staphylococcus aureus NRS192 infected in human THP-1 cells assessed as change in bacterial count after 24 hrs at pH 5.5; type: functional, organism-based; conditions: NRS192, THP-1, 24 h; in short: as §2
Staphylococcus aureus [9] = experiment: Bacteriostatic activity against methicillin-resistant Staphylococcus aureus ATCC 33591 infected in human keratinocytes assessed as change in bacterial count after 24 hrs; type: functional
In short: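 Primary human skin keratinocytes were grown in defined keratinocyte serum-free medium, infected, then incubated 24 h with increasing extracellular drug concentrations. Response was the change in log10 CFU/mg cell protein versus the post-phagocytosis inoculum, fitted to a Hill equation with slope factor 1. Static concentration (mg/liter, total drug) was taken by graphical interpolation where CFU equalled the original inoculum.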

Staphylococcus aureus [10] = experiment: Antimicrobial activity against Panton-valentine leucocidin-positive community-acquired methicillin-resistant Staphylococcus aureus NRS192 infected in human THP-1 cells assessed as bacterial count per mg of cell protein at high extracellular compound concentration after 24 hrs at pH 5.5; type: functional; in short: as §2
Staphylococcus aureus [11] = experiment: Antimicrobial activity against hospital-acquired methicillin-resistant Staphylococcus aureus […] infected in human THP-1 cells assessed as bacterial count per mg of cell protein at low extracellular compound concentration after 24 hrs; type: functional; in short: as §3
Staphylococcus aureus [12] = experiment: Antimicrobial activity against Panton-valentine leucocidin-positive community-acquired methicillin-resistant Staphylococcus aureus isolate MEH2225605 infected in human THP-1 cells assessed as change in bacterial count after 24 hrs at pH 5.5; type: functional, organism-based; conditions: isolate MEH2225605, THP-1, 24 h; in short: as §2
Staphylococcus aureus [13] = experiment: Antimicrobial activity against methicillin-resistant Staphylococcus aureus ATCC 33591 infected in human keratinocytes assessed as bacterial count per mg of cell protein at high extracellular compound concentration after 24 hrs; type: functional
In short: (§4)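 Primary human skin keratinocytes were grown in defined keratinocyte serum-free medium, infected with a postphagocytosis inoculum of 1.5 × 10⁶ to 3.0 × 10⁶ CFU/mg cell protein, then exposed 24 h to increasing extracellular antibiotic concentrations. Change in log10 CFU/mg protein from the inoculum was fitted to a Hill equation with slope 1. E0 and Emax were extrapolated to infinitely low and high concentrations, in total drug mg/liter.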

Staphylococcus aureus [14] = experiment: Antimicrobial activity against hospital-acquired vancomycin-resistant Staphylococcus aureus VRS1 infected in human THP-1 cells assessed as change in bacterial count after 24 hrs; type: functional, cell-based; conditions: VRS1, THP-1, 24 h; in short: as §3
Staphylococcus aureus [15] = experiment: Antimicrobial activity against Panton-valentine leucocidin-positive community-acquired methicillin-resistant Staphylococcus aureus STA 228 infected in human THP-1 cells assessed as change in bacterial count after 24 hrs at pH 7.4; type: functional, organism-based; conditions: STA 228, THP-1, 24 h; in short: as §2
Staphylococcus aureus [16] = experiment: Antimicrobial activity against methicillin-resistant Staphylococcus aureus ATCC 33591 infected in human keratinocytes assessed as bacterial count per mg of cell protein at low extracellular compound concentration after 24 hrs; type: functional; in short: as §4
Staphylococcus aureus [17] = experiment: Antimicrobial activity against hospital-acquired methicillin-resistant Staphylococcus aureus ATCC 33591 infected in human THP-1 cells assessed as change in bacterial count after 24 hrs at pH 5.5; type: functional, organism-based; conditions: ATCC 33591, THP-1, 24 h; in short: as §3
Staphylococcus aureus [18] = experiment: Antimicrobial activity against Panton-valentine leucocidin-positive community-acquired methicillin-resistant Staphylococcus aureus STA 44 infected in human THP-1 cells assessed as change in bacterial count after 24 hrs; type: functional, organism-based; conditions: STA 44, THP-1, 24 h; in short: as §2
Staphylococcus aureus [19] = experiment: Antimicrobial activity against hospital-acquired vancomycin-intermediate Staphylococcus aureus NRS18 infected in human THP-1 cells assessed as change in bacterial count after 24 hrs at pH 7.4; type: functional, organism-based; conditions: NRS18, THP-1, 24 h; in short: as §3
Staphylococcus aureus [20] = experiment: Bacteriostatic activity against hospital-acquired vancomycin-intermediate Staphylococcus aureus NRS18 infected in human THP-1 cells assessed as change in bacterial count after 24 hrs at pH 7.4; type: functional; in short: as §1
Staphylococcus aureus [21] = experiment: Antimicrobial activity against hospital-acquired vancomycin-intermediate Staphylococcus aureus NRS18 infected in human THP-1 cells assessed as bacterial count per mg of cell protein at low extracellular compound concentration after 24 hrs at pH 7.4; type: functional; in short: as §1
Staphylococcus aureus [22] = experiment: Antimicrobial activity against hospital-acquired vancomycin-intermediate Staphylococcus aureus NRS18 infected in human THP-1 cells assessed as change in bacterial count after 24 hrs at pH 5.5; type: functional, organism-based; conditions: NRS18, THP-1, 24 h; in short: as §3

For Nc1nc(/C(=N/O)C(=O)N[C@@H]2C(=O)N3C(C(=O)O)=C(/C=C4\CCN([C@@H]5CCNC5)C4=O)CS[C@H]23)ns1 [CEFTOBIPROLE], the log10cfu (Staphylococcus aureus [1]) was -1.34, the log10cfu (Staphylococcus aureus [2]) was -1.12 and the EC50 (Staphylococcus aureus [3]) was 0.41 × MIC. For the same molecule, the Activity (Staphylococcus aureus [4]) was 1.45 × MIC, the Activity (Staphylococcus aureus [5]) was 1.45 × MIC and the log10cfu (Staphylococcus aureus [6]) was -0.97. For the same molecule, the EC50 (Staphylococcus aureus [7]) was 0.73 µg/mL (≈ 1.37 µM), the EC50 (Staphylococcus aureus [8]) was 0.54 × MIC and the Activity (Staphylococcus aureus [9]) was 1.95 mg/L. It also gave a log10cfu (Staphylococcus aureus [10]) of -1.02, a log10cfu (Staphylococcus aureus [11]) of 2.46 and an EC50 (Staphylococcus aureus [12]) of 0.54 × MIC. It also gave a log10cfu (Staphylococcus aureus [13]) of -1.14, an EC50 (Staphylococcus aureus [14]) of 0.25 µg/mL (≈ 0.468 µM) and an EC50 (Staphylococcus aureus [15]) of 0.33 ×MIC. It also gave a log10cfu (Staphylococcus aureus [16]) of 2.04, an EC50 (Staphylococcus aureus [17]) of 0.77 × MIC and an EC50 (Staphylococcus aureus [18]) of 0.94 µg/mL (≈ 1.76 µM). It also gave an EC50 (Staphylococcus aureus [19]) of 0.28 ×MIC, an Activity (Staphylococcus aureus [20]) of 0.74 mg/L and a log10cfu (Staphylococcus aureus [21]) of 2.6. It also gave an EC50 (Staphylococcus aureus [22]) of 0.77 ×MIC.
